Results published in ChEMBL document CHEMBL1133685, “Synthesis of new 2,6-prolylxylidide analogues of tocainide as stereoselective blockers of voltage-gated Na(+) channels with increased potency and improved use-dependent activity” (J Med Chem, 2000).

Key:
[1] = Half maximal concentration for producing a phasic block in skeletal muscle fibers (cumulative sodium current reduction at 10 Hz stimulations frequency); assay type: functional, tissue-based, Muscle tissue
Summary of the method: (§1)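 Four-pool grease-gap voltage clamp on single skeletal muscle fibers; the central pool held external solution (mM: NaCl 77, choline Cl 38, CaCl2 1.8, KCl 2.5, Na2HPO4 2.15, NaH2PO4 0.85) with drug added. Recordings at 10 °C after 10 min equilibration, holding potential -100 mV, 10-ms test pulses to -20 mV. IC50 for I_Namax block came from a logistic fit of concentration-response data, 3-7 fibers per point, mean ± SEM.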

[2] = Half maximal concentration for producing a tonic block in skeletal muscle fibers (block of sodium channel at resting conditions evaluated during infrequent depolarizing pulses); assay type: functional, tissue-based, Muscle tissue; summary of the method: as §1
[3] = In vitro potential anti-myotonic activity as potency in phasic block in relation to tocainide (tocainide = 1); assay type: functional
Summary of the method: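 Phasic block was measured at 10 Hz by voltage clamp of skeletal muscle fiber Na+ current at 10 °C, holding potential -100 mV, pulses to -20 mV. The IC50 came from a logistic concentration-response fit, and potency was expressed relative to tocainide (tocainide = 1).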

[4] = Ratio of IC50 tonic block to IC50 phasic block; assay type: functional

SMILES | IC50 [1] | IC50 [2] | Activity [3] | Ratio [4]
Cc1cccc(C)c1NC(=O)[C@H]1CCCN1C | 100 µM | 300 µM | 2.7 | 3
Cc1cccc(C)c1NC(=O)[C@H]1CCCN1 | 13 µM | 110 µM | 21 | 8.5
Cc1cccc(C)c1NC(=O)[C@H](C)N [S-TOCAINIDE] | 220 µM | 520 µM | 1 | 2.4
Cc1cccc(C)c1NC(=O)[C@@H]1CCCN1C | 28 µM | 106 µM | 8 | 3.4
Cc1cccc(C)c1NC(=O)[C@@H]1CCCN1 | 44 µM | 230 µM | 5 | 5.2
Cc1cccc(C)c1NC(=O)[C@@H](C)N [(R)-TOCAINIDE] | 270 µM | 580 µM | 1 | 2.1

The next lines start with results.

IC50 [1] | IC50 [2] | SMILES | Activity [3] | Ratio [4]
67 µM | 104 µM | Cc1cccc(C)c1N(C)C(=O)[C@@H]1CCCN1 | 3 | 1.5
440 µM | > 500 µM | Cc1cccc(C)c1N(C)C(=O)[C@H]1CCCN1C | 0.6 | > 1.1
217 µM | 340 µM | Cc1cccc(C)c1N(C)C(=O)[C@H]1CCCN1 | 1 | 1.6
198 µM | 286 µM | Cc1cccc(C)c1N(C)C(=O)[C@@H]1CCCN1C | 1.1 | 1.4
